In PubChem BioAssay AID588557 (Sanford-Burnham Center for Chemical Genomics, 2011):
Calls of active or inactive are those of the source.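 The calls were made as follows: active = cytotoxic IC50, the dose that kills half the cells, at 20 µM or lower; inactive = the rest.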

Tested on: CHO-CHOP cells viability, ATPLite luminescence, 6 h
Assay: cytotoxicity in CHO-CHOP reporter cells, SAR follow-up, cytotoxicity control for UPR apoptotic arm activator project, cell-based, 6 h exposure, ATPLite luminescence (AID 588557)
Procedure, shortened: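 Test system: CHO-CHOP reporter cells | Quantity: 500 cells/well | Medium: F12 plus 10% FBS | Dosing: Dose response, DMSO ≤1% final | Times: 16–18 h pre-dosing growth, then 6 h exposure at 37 °C | Signal: ATP luminescence with ATPLite 1-Step reagent | Benchmarks: Tunicamycin 10 µg/mL final as positive control, DMSO alone as negative control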

SMILES | IC50
O=C(Nc1nc2cc(F)ccc2s1)c1ccccn1 | 2.7 µM
O=C(Nc1nc2c(F)cc(F)cc2s1)c1ccccn1 | 9.57 µM
O=C(Nc1nc2c(F)ccc(F)c2s1)c1ccccn1 | 23.6 µM (inactive)
O=C(Nc1nc2cc(F)cc(F)c2s1)c1ccccn1 | 8.88 µM
O=C(Nc1nc2c(Cl)cc(Cl)cc2s1)c1ccccn1 | > 80 µM (inactive)
O=C(Nc1nc2cccc(F)c2s1)c1ccccn1 | 7.07 µM
O=C(Nc1nc2ccc(F)c(F)c2s1)c1ccccn1 | 13.4 µM
CC1CCN(S(=O)(=O)c2ccc(NC(=O)c3ccc([N+](=O)[O-])o3)cc2)CC1 | > 80 µM (inactive)
O=C(Nc1ccc(S(=O)(=O)N2CCC(Cl)CC2)cc1)c1ccc([N+](=O)[O-])o1 | > 80 µM (inactive)
O=C(Nc1ccc(S(=O)(=O)N2CCCCC2)cc1)c1ccc([N+](=O)[O-])o1 | > 80 µM (inactive)
O=C(Nc1ccc(S(=O)(=O)c2ccccc2)cc1)c1ccc([N+](=O)[O-])o1 | > 80 µM (inactive)
O=C(Nc1ccc(S(=O)(=O)N2CCC(F)CC2)cc1)c1ccc([N+](=O)[O-])o1 | > 80 µM (inactive)
CC(C)(C)C1CCN(S(=O)(=O)c2ccc(NC(=O)c3ccc([N+](=O)[O-])o3)cc2)CC1 | > 80 µM (inactive)
O=C(Nc1nc2ccc(C(F)(F)F)cc2s1)c1ccccn1 | 4.63 µM
O=C(Nc1ccc(S(=O)(=O)N2CCC3(CCCCC3)CC2)cc1)c1ccc([N+](=O)[O-])o1 | > 80 µM (inactive)
O=C(Nc1ccc(S(=O)(=O)N2CCC(O)CC2)cc1)c1ccc([N+](=O)[O-])o1 | > 80 µM (inactive)
O=C(Nc1ccc(S(=O)(=O)N2CCOCC2)cc1)c1ccc([N+](=O)[O-])s1 | > 80 µM (inactive)
CC1(C)CCN(S(=O)(=O)c2ccc(NC(=O)c3ccc([N+](=O)[O-])o3)cc2)CC1 | > 80 µM (inactive)
O=C(Nc1ccc(S(=O)(=O)N2CCNCC2)cc1)c1ccc([N+](=O)[O-])o1 | > 80 µM (inactive)
O=C(Nc1ccc(S(=O)(=O)N2CCCC2)cc1)c1ccc([N+](=O)[O-])o1 | 74.6 µM (inactive)
O=C(Nc1ccc(S(=O)(=O)N2CCOCC2)cc1)c1ccc([N+](=O)[O-])o1 | > 80 µM (inactive)
O=C(Nc1nc2c(F)c(F)ccc2s1)c1ccccn1 | 15.1 µM
O=C(Nc1nc2cc(F)c(F)cc2s1)c1ccccn1 | 8.4 µM
O=C(Nc1nc2ccc(Cl)cc2s1)c1ccccn1 | 3.84 µM
Cc1cc(C)c2nc(NC(=O)c3ccccn3)sc2c1 | 16.2 µM
O=C(Nc1nc2c(F)cccc2s1)c1ccccn1 | 4.42 µM
O=C(Nc1ccc(S(=O)(=O)C2CCCCC2)cc1)c1ccc([N+](=O)[O-])o1 | > 80 µM (inactive)
O=C(Nc1nc2ccc(F)cc2s1)c1ccccn1 | 4.52 µM
O=C(Nc1ccc(S(=O)(=O)C2CCOCC2)cc1)c1ccc([N+](=O)[O-])o1 | > 80 µM (inactive)
CC1CN(S(=O)(=O)c2ccc(NC(=O)c3ccc([N+](=O)[O-])o3)cc2)CC(C)O1 (stereo not given) | > 80 µM (inactive)
